Reference: ChEMBL document CHEMBL1124354, “Potential antiatherosclerotic agents. 6. Hypocholesterolemic trisubstituted urea analogues” (J Med Chem, 1989)

Key:
[1] = tested on: Oryctolagus cuniculus; assay: Compound was evaluated for rabbit serum cholesterol level at dose 110 mg/kg per day on day 0; assay type: functional
Outline: (§1)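 Male New Zealand rabbits (2.5–3.0 kg) on rabbit pellets with 0.4% cholesterol and peanut oil for one week, then bled and grouped by plasma sterol. Drug mixed in diet (6% peanut oil) at 0.25, 0.075 or 0.025% for five weeks, about 109.6, 34.5 or 11.2 mg/kg/day. Dietary cholesterol adjusted weekly (0.30–0.35%). Aortic balloon denudation on day 7 of dosing.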

[2] = tested on: Oryctolagus cuniculus; assay: Compound was evaluated for rabbit serum cholesterol level at dose 11 mg/kg per day on day 7; assay type: functional; outline: as §1
[3] = target: T1, Sterol O-acyltransferase 1 (Rattus norvegicus, UniProt O70536); assay: In vitro inhibitory concentration against acyl coenzyme A:cholesterol acyltransferase derived from rat adrenals
T1 sequence (O70536 whole entry): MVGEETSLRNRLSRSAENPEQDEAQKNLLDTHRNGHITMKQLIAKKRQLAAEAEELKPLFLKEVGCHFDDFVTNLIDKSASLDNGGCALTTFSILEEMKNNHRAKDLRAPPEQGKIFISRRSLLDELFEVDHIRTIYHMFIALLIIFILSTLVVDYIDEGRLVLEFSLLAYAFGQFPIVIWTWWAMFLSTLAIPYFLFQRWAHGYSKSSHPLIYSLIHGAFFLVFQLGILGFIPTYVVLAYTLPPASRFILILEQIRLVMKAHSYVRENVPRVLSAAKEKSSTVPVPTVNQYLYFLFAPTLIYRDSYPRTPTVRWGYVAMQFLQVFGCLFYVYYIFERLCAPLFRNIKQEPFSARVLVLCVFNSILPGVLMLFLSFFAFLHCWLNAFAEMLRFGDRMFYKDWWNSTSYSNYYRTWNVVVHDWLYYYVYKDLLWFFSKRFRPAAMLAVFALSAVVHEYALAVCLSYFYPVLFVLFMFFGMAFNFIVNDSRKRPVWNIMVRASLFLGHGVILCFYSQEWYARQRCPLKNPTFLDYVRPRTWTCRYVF
Outline: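 Rat adrenal homogenate in 0.2 M KH2PO4 buffer pH 7.4, 1000g supernatant (microsomal fraction) as enzyme; preincubated with BSA and test compound at graded concentrations, 37 °C 10 min, then [14C]oleoyl-CoA 0.4 µCi, 37 °C 30 min. Lipids extracted, cholesteryl ester isolated by TLC and counted. Triplicate tubes per concentration; IC50 by linear regression of means.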

[4] = tested on: Oryctolagus cuniculus; assay: Compound was evaluated for rabbit serum cholesterol level at dose 11 mg/kg per day on day 35; assay type: functional; outline: as §1
[5] = target: T2, Sterol O-acyltransferase 1 (Rattus norvegicus) (UniProt O70536); assay: In vitro percentage inhibition against acyl coenzyme A:cholesterol acyltransferase derived from rat adrenals; design: concentration or dose not given beside the values; conditions: concentration not given here
T2 sequence (whole entry): T1 sequence (O70536 whole entry)
Outline: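 Rat adrenal 1000g supernatant (microsomal ACAT) in 0.2 M KH2PO4 pH 7.4 with BSA; test compound at final 5.2 µg/mL, preincubated 37 °C 10 min; [14C]oleoyl-CoA (0.4 µCi) added, 37 °C 30 min. Cholesteryl ester separated by TLC, scintillation counted; mean percent inhibition against compound-free control.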

[6] = tested on: Oryctolagus cuniculus; assay: Compound was evaluated for rabbit serum cholesterol level at dose 35 mg/kg per day on day 0; assay type: functional; outline: as §1
[7] = tested on: Oryctolagus cuniculus; assay: Compound was evaluated for rabbit serum cholesterol level at dose 110 mg/kg per day on day 35; assay type: functional; outline: as §1
[8] = tested on: Oryctolagus cuniculus; assay: Compound was evaluated for rabbit serum cholesterol level at dose 35 mg/kg per day on day 35; assay type: functional; outline: as §1
[9] = tested on: Oryctolagus cuniculus; assay: Compound was evaluated for rabbit serum cholesterol level at dose 35 mg/kg per day on day 7; assay type: functional; outline: as §1
[10] = tested on: Oryctolagus cuniculus; assay: Compound was evaluated for rabbit serum cholesterol level at dose 35 mg/kg per day on day 21; assay type: functional; outline: as §1
[11] = target: T2, Sterol O-acyltransferase 1 (Rattus norvegicus); assay: Serum hypolipidemic activity in rats; assay type: functional
Outline: (§2)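 Male CD-1 Sprague-Dawley rats, 140–150 g, fed 1% cholesterol/0.5% cholic acid diet with compound admixed at 0.01% (about 10 mg/kg/day) for 7 days. Serum and liver cholesterol measured by Technicon autoanalyzer methods; expressed as percent of control.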

[12] = target: T2, Sterol O-acyltransferase 1 (Rattus norvegicus); assay: Liver hypolipidemic activity in rats; assay type: functional; outline: as §2
[13] = tested on: Oryctolagus cuniculus; assay: Compound was evaluated for rabbit serum cholesterol level at dose 110 mg/kg per day on day 7; assay type: functional; outline: as §1
[14] = tested on: Oryctolagus cuniculus; assay: Compound was evaluated for rabbit serum cholesterol levels for a dose of 110 mg/kg per day on day 21; assay type: functional; outline: as §1
[15] = tested on: Oryctolagus cuniculus; assay: Compound was evaluated for rabbit serum cholesterol level at dose 11 mg/kg per day on day 0; assay type: functional; outline: as §1
[16] = tested on: Oryctolagus cuniculus; assay: Compound was evaluated for rabbit serum cholesterol level at dose 11 mg/kg per day on day 21; assay type: functional; outline: as §1
[17] = target: T2, Sterol O-acyltransferase 1 (Rattus norvegicus); assay: In vitro percentage inhibition against Acyl coenzyme A:cholesterol acyltransferase derived from rat adrenals; conditions: concentration not given here

Structure (SMILES) | SC [1] [mg/dL] | SC [2] [mg/dL] | IC50 [3] [µM] | SC [4] [mg/dL] | inhibition [5] [%] | SC [6] [mg/dL] | SC [7] [mg/dL] | SC [8] [mg/dL] | SC [9] [mg/dL] | SC [10] [mg/dL] | SS [11] [%] | LS [12] [%] | SC [13] [mg/dL] | SC [14] [mg/dL] | SC [15] [mg/dL] | SC [16] [mg/dL] | inhibition [17] [%]
CCCCN(Cc1ccccc1)C(=O)Nc1ccc(C)cc1C | 278 | 340 | 4.8 | 722 | 91 | 270 | 405 | 488 | 255 | 357 | 70 | 75 | 230 | 343 | 307 | 556 | 
CCCCCCCN(Cc1ccco1)C(=O)Nc1cc(C)c(C)cc1C |  |  |  |  |  |  |  |  |  |  | 44 | 38 |  |  |  |  | 94
